Activity calls are given as the source filed them. The calls are words filed in the database; no cut-off is given here.

Data set [1] in a line: Half life in Balb/c mouse at 10 mg/kg, po measured up to 24 hrs by LC-MS/MS analysis. It counts as ADME, organism-based. The note with it: in vivo. Summed up: (§1)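 Male Balb/c mice, not fasted, food and water ad libitum; single oral dose. Tail-vein blood into heparinized tubes at 0.5, 1, 3, 5, 7, 9 and 24 h, stored at −80 °C. Whole blood protein-precipitated with acetonitrile containing internal standard, analyzed by LC−MS/MS (LOQ 2 ng/mL). Parameters by noncompartmental analysis with curve stripping. Mean of three mice per point.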

Data set [2] can be described thus: Cmax in Balb/c mouse at 10 mg/kg, po measured up to 24 hrs by LC-MS/MS analysis. Type of data set: ADME, organism-based. Set-up: route oral, dose 10 mg/kg, time <=24. The note with it: in vivo. Summed up:
as §1

Data set [3] in a line: Half life in Balb/c mouse at 3 mg/kg, iv measured up to 24 hrs by LC-MS/MS analysis. To be noted: in vivo. Type of data set: ADME, organism-based. Summed up: (§2)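 Intravenous dosing in male Balb/c mice, fed ad libitum. Tail-vein blood sampled into heparinized tubes at 0.17, 0.5, 1, 3, 5, 7, 9 and 24 h, frozen at −80 °C. Blood extracted by acetonitrile protein precipitation with internal standard; LC−MS/MS quantitation, LOQ 2 ng/mL. Noncompartmental analysis based on curve stripping.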

A short description of data set [4]: Tmax in Balb/c mouse at 10 mg/kg, po measured up to 24 hrs by LC-MS/MS analysis. It counts as ADME, organism-based. The note with it: in vivo. The method, boiled down: as §1
For data set [5], the system named is Plasmodium falciparum. Put plainly: Antimalarial activity against asexual blood stage drug-sensitive Plasmodium falciparum NF54 infected in erythrocytes assessed as reduction in parasitemia incubated up to 72 hrs by [3H]hypoxanthine incorporation assay. It counts as functional, organism-based. Summed up: (§3)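 [³H]-Hypoxanthine incorporation assay (modified) on asexual blood-stage P. falciparum in vitro. IC₅₀ values are means of ≥2 independent experiments.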

Data set [6] relates to Plasmodium falciparum. The data set is described as follows: Antimalarial activity against asexual blood stage multi drug-resistant Plasmodium falciparum K1 infected in erythrocytes assessed as reduction in parasitemia incubated up to 72 hrs by [3H]hypoxanthine incorporation assay. It counts as functional, organism-based. Summed up:
as §3

In data set [7] the test system is Plasmodium falciparum. Put plainly: Antiplasmodial activity against […] Plasmodium falciparum NF54 early gametocytes transfected with GFP-Luc […] at 5 uM incubated for 48 hrs by microscopy based luciferase reporter gene assay relative to control. It counts as functional. The method, boiled down: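 NF54-Pfs16-GFP-Luc gametocytes, assays set up day 5 (early, stage II/III) or day 10 (late, stage IV/V). Culture at 2−3% gametocytemia, 1.5% hematocrit, 48 h drug exposure at 37 °C under 90% N₂/5% O₂/5% CO₂. Lysates mixed with luciferin; bioluminescence read with 10 s integration. Dual-point: one biological repeat in technical triplicate. Methylene blue (5 μM) reference.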
(Reporter assays use an easily measured gene product as a stand-in for the process of interest.)

Data set [8] deals with Plasmodium falciparum. Put plainly: Antiplasmodial activity against […] Plasmodium falciparum NF54 early gametocytes transfected with GFP-Luc […] incubated for 48 hrs by microscopy based luciferase reporter gene assay relative to control. Type of data set: functional, organism-based. To be noted: NF54, 48 h. The method, boiled down:
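Transgenic NF54-Pfs16-GFP-Luc gametocytes, read by luciferase reporter. Early assays were set up on day 5 (50% stage II/50% stage III) and late assays on day 10 (40% stage IV/60% stage V). Luciferin was added to lysates at room temperature and bioluminescence read. Methylene blue (5 μM) was the reference. Single-point screens at 1 and 5 μM used n=1 in technical triplicate. IC₅₀ came from a normalized nonlinear fit, n≥3 in triplicate.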

The test system of another data set is CHO. The data set is described as follows: Cytotoxicity against CHO cells assessed as inhibition of cell viability by MTT assay. It counts as cell-based. To be noted: Cricetulus griseus. Background: Tetrazolium assays rely on reduction of a dye to a coloured formazan, in cell work by metabolically active cells.
Data set [9] in a line: Selectivity index, ratio of IC50 for Cytotoxicity against CHO cells assessed as inhibition of cell viability by MTT assay to IC50 for antimalarial activity against asexual blood stage Plasmodium falciparum NF54 assessed as reduction in parasitemia incubated up to 72 hrs by [3H]hypoxanthine incorporation assay. It counts as toxicity, cell-based. To be noted: hamster, read-out: Selectivity Index. The method, boiled down: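 Selectivity index is IC₅₀(CHO)/IC₅₀(NF54). […] IC₅₀ came from nonlinear dose-response fitting. Parasite IC₅₀ came from the [³H]-hypoxanthine assay.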

Data set [10] can be described thus: Metabolic stability in mouse liver microsomes assessed as compound remaining at 1 uM incubated for 30 mins by LC-MS/MS analysis. It counts as ADME, Microsome. The note with it: read-out: Stabilty. The method, boiled down:
(§4)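 Single-point design: 1 μM compound with 0.4 mg/mL liver microsomes in 0.1 M phosphate buffer pH 7.4 for 30 min. Quenched with ice-cold acetonitrile containing carbamazepine internal standard, centrifuged, analyzed by LC−MS/MS. Percent remaining from internal-standard-corrected peak areas at 30 min versus 0 min. Propranolol, midazolam and MMV390048 as controls.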
A general note: Microsomes from liver hold many membrane-bound enzymes, among them those of drug oxidation.

Data set [11] is described as follows: Metabolic stability in rat liver microsomes assessed as compound remaining at 1 uM incubated for 30 mins by LC-MS/MS analysis. It counts as ADME, Microsome. The note with it: read-out: Stabilty. The method, boiled down:
as §4

In a further data set the test system is Plasmodium berghei. Put plainly: Antimalarial activity against GFP-transfected Plasmodium berghei ANKA infected in NMRI mouse model assessed as reduction in parasitemia at 50 mg/kg, po dosed 4 times relative to control. It counts as functional. Set-up: scale not given: the % may be the effect or the level left. The method, boiled down: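 Mice (n = 3) infected with GFP-transfected P. berghei ANKA. Compound in 70% Tween-80/30% ethanol, diluted 10-fold in water, given orally at 4, 24, 48 and 72 h post-infection. Blood taken day 4 (96 h); parasitemia by flow cytometry, detection limit 0.1%. Activity = difference in mean % parasitemia between control and treated, as % of control.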

Data set [12] can be described thus: Clearance in Balb/c mouse at 3 mg/kg, iv measured up to 24 hrs by LC-MS/MS analysis. The note with it: in vivo. It counts as ADME, organism-based. The method, boiled down:
as §2

Data set [13] in a line: Volume of distribution at steady state in Balb/c mouse at 3 mg/kg, iv measured up to 24 hrs by LC-MS/MS analysis. It counts as ADME, organism-based. To be noted: in vivo, read-out: Vdss. The method, boiled down:
as §2

Data set [14] is described as follows: AUC (0 to t) in Balb/c mouse at 3 mg/kg, iv measured up to 24 hrs by LC-MS/MS analysis. Type of data set: ADME, organism-based. Set-up: dose 3 mg/kg, time <=24. The note with it: in vivo. The method, boiled down:
as §2

Data set [15] is described as follows: AUC (0 to t) in Balb/c mouse at 10 mg/kg, po measured up to 24 hrs by LC-MS/MS analysis. More on the design: dose 10 mg/kg, time <=24. The note with it: in vivo. It counts as ADME, organism-based. The method, boiled down:
as §1

Data set [16] can be described thus: Oral bioavailability in Balb/c mouse at 10 mg/kg measured up to 24 hrs by LC-MS/MS analysis. Type of data set: ADME, organism-based. To be noted: in vivo. The method, boiled down: as §1
The subject of another data set is Hemozoin. The data set is described as follows: Inhibition of Beta-hematin in early ring stage Plasmodium falciparum parasitized red blood cells assessed as hemozoin formation formation after 32 hrs by Giemsa staining based haemocytometric counting method.
The test system of data set [17] is Plasmodium falciparum NF54. The data set is described as follows: Inhibition of tubulin polymerization in asexual blood stage Plasmodium falciparum NF54 at 600 nM incubated for 24 hrs by tubulin tracker Oregon Green staining method. The method, boiled down:
(§5)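 Treatment at 600 nM for asexual parasites (~1% parasitemia, 5% hematocrit, sorbitol-synchronized rings) or 2400 nM for early gametocytes (~2% gametocytemia, 2% hematocrit, 20% I/60% II/20% III). 24 h at 37 °C, 90% N₂/5% CO₂/5% O₂, DMSO <0.1%. Stained with 250 nM Tubulin Tracker Oregon Green 488 for 30 min and Hoechst (100 nM) for 10 min. PBS-washed, imaged live by confocal microscopy. Colchicine (20 μM) positive control.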

The subject of data set [18] is Plasmodium falciparum NF54. Put plainly: Inhibition of tubulin polymerization in asexual stage (I) Plasmodium falciparum NF54 early gametocytes at 2400 nM incubated for 24 hrs by tubulin tracker Oregon Green staining method. Summed up: as §5
Data set [19] relates to Plasmodium falciparum NF54. Put plainly: Inhibition of tubulin polymerization in […] Plasmodium falciparum NF54 early gametocytes at 2400 nM incubated for 24 hrs by tubulin tracker Oregon Green staining method. Summed up: as §5

On to `CCNCc1cc(Cl)cc(Nc2nc3cc(F)c(F)cc3n2Cc2ccc(C(F)(F)F)cc2)c1O`, for which the half-life (as a rule, how long it takes for the measured level to halve) in data set [1] is 8.3 h; in data set [3], 6.3 h. In addition, the concentration in [2] peaked (Cmax) at 0.4 µM. For the same compound, the Tmax (as a rule, the time from dosing to the highest level) in data set [4] turned out to be 2.8 h. Also, the IC50 (as a rule, the concentration at which inhibition is half-maximal) in the data set with Plasmodium falciparum [5] is 0.19 µM; in the data set on Plasmodium falciparum [6], 0.08 µM; with Plasmodium falciparum [8], 0.46 µM; in the data set with CHO it was above 50 µM. In the data set on Plasmodium falciparum [7], the inhibition (commonly the change of the read-out against control, counted positive when it falls) at 5 µM turned out to be 91%. Moreover, the selectivity ratio at 72 h in [9] was above 263. The remaining at 0.5 h, 1 µM was found to be 86% in data set [10] and 98% in [11]. Further, in the data set on Plasmodium berghei, the Activity is on record as 98%. For the same compound, the clearance (usually a measure of how efficiently the substance is removed, as volume per time) in data set [12] worked out at 0.756 L/h/kg. Moreover, the Vd in data set [13] is 5.8 L/kg. In addition, the AUCt in [14] was 443 µmol·min/L; in [15], 321 µmol·min/L. In [16], the bioavailability (commonly the share of a dose that reaches the circulation, judged against a reference dose that is usually intravenous) amounted to 24%. Besides, in the data set on Hemozoin, the outcome was inactive. Moreover, the inhibition result in [17] and in data set [19] was “Active” in each case. The inhibition result in data set [18] was “inactive”.

Source of the values: ChEMBL document CHEMBL4834426, “Antimalarial Benzimidazole Derivatives Incorporating Phenolic Mannich Base Side Chains Inhibit Microtubule and Hemozoin Formation: Structure-Activity Relationship and In Vivo Oral Efficacy Studies” (J Med Chem, 2021).
